Measurements taken from article PMC9563295 (Journal of the American Chemical Society, 2022).
Numbered stars: 1 amine (or outer) side, 2 acyl side, 3 side chain; on linkers, the order of the positions; unused ones are H or OH. Bridge positions count the residues as written; N and C are the ends. Square brackets hold non-standard residues; d marks the D form. Peptide text beside a SMILES is read from it. ξ: configuration not given here. ξβ3hPhg = O=C(CC(N[*:1])c1ccccc1)[*:2]; ξPhg = NC(C(=O)O)c1ccccc1; βAla = NCCC(=O)O

Target: hEGFR (Homo sapiens, UniProt P00533)
Assay: Binding kinetics analysis by surface plasmon resonance
Settings: KD compared with 2D and 18D

hEGFR, sequence (P00533 25-1210): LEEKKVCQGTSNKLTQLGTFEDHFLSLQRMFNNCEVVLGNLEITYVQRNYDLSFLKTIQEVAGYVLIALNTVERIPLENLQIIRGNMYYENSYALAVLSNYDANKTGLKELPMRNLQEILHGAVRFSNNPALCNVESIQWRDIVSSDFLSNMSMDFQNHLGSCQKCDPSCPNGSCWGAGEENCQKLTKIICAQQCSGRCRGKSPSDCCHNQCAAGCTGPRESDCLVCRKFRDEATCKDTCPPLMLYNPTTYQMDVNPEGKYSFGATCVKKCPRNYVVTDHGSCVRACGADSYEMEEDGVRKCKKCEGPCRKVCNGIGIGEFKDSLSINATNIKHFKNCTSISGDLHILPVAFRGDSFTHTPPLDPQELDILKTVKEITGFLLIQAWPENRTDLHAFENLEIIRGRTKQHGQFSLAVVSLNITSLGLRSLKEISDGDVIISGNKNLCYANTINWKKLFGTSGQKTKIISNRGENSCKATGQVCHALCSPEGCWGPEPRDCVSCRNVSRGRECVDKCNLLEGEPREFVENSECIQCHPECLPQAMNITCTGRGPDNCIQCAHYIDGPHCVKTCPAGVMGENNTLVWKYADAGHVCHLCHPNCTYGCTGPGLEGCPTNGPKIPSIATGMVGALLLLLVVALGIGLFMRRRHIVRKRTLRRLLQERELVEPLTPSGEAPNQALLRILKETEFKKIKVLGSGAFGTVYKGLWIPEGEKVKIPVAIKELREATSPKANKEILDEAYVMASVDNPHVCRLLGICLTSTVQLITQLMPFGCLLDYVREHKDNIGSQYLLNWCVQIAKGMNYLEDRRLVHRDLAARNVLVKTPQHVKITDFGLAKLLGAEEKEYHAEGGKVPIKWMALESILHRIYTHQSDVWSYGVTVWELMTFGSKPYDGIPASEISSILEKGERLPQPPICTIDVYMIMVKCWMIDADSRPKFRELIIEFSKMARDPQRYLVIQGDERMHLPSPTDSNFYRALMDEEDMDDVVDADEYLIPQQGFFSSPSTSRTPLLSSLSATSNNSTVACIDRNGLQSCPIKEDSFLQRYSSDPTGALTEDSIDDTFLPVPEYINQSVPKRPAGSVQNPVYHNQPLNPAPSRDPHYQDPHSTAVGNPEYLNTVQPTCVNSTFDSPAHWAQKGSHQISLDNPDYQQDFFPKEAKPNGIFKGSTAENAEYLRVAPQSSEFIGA

| SMILES | fold stronger binding affinity in comparison with 2D and 18D |
| --- | --- |
| CC(C)C[C@@H]1NC(=O)CC(c2ccccc2)NC(=O)[C@H](CC(C)C)NC(=O)[C@H](Cc2ccc(O)cc2)NC(=O)CSC[C@@H](C(=O)NCC(N)=O)NC(=O)[C@H](Cc2ccc(O)cc2)NC(=O)[C@H](CC(C)C)NC(=O)[C@H](Cc2ccc(O)cc2)NC(=O)[C@H](CCCNC(=N)N)NC(=O)[C@H](CC(N)=O)NC(=O)[C@@H]2CCCN2C(=O)CC(c2ccccc2)NC(=O)[C@H](CCCNC(=N)N)NC(=O)[C@H](CCCNC(=N)N)NC(=O)CC(c2ccccc2)NC(=O)[C@H](Cc2ccc(O)cc2)NC1=O (stereo partly drawn) [L2β, ^AcYL^βXLY^βXRR^βXPNRYLYCG-NH2] ({CH2CO}-YL[ξβ3hPhg]LY[ξβ3hPhg]RR[ξβ3hPhg]PNRYLYCG-NH2; thioether N-16) | approximately 10 fold |
| CC(C)[C@@H]1NC(=O)[C@H](CCCNC(=N)N)NC(=O)[C@H](Cc2ccc(O)cc2)NC(=O)[C@H](C(C)C)NC(=O)[C@H](C(C)C)NC(=O)[C@H](CCCNC(=N)N)NC(=O)[C@H](CC(=O)O)NC(=O)[C@H](CC(=O)O)NC(=O)CCNC(=O)[C@H](Cc2ccc(O)cc2)NC(=O)[C@H](Cc2ccc(O)cc2)NC(=O)[C@H](Cc2ccccc2)NC(=O)[C@@H](Cc2ccc(O)cc2)NC(=O)CSC[C@@H](C(=O)NCC(N)=O)NC(=O)CC(c2ccccc2)NC1=O (stereo partly drawn) [D4β] ({CH2CO}-[dY]FYY[βAla]DDRVVYRV[ξβ3hPhg]CG-NH2; thioether N-15) | approximately 10 fold |

Target: hEGF–hEGFR interaction (Homo sapiens, UniProt P00533)
Assay: hEGFR inhibition assay using AlphaLISA
Type: biochemical
Settings: not given

hEGF–hEGFR interaction, sequence (P00533 25-645 limits assumed): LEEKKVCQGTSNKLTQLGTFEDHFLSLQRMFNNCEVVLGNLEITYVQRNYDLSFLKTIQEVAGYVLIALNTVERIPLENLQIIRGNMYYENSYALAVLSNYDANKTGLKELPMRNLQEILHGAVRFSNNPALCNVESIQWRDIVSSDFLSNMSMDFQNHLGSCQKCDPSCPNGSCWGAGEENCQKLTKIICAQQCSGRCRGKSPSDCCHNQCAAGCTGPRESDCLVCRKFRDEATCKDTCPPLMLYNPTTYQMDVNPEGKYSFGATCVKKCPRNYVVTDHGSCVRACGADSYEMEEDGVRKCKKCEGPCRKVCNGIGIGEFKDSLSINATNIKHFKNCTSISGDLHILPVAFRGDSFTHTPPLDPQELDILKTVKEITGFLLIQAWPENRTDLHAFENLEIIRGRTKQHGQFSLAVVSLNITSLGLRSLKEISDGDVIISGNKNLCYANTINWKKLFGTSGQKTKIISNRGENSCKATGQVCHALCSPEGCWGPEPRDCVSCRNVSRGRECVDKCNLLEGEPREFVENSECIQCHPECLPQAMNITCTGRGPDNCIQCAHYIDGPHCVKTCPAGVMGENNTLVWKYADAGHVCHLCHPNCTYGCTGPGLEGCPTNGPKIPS

| SMILES | PPI inhibitory activity against hEGF–hEGFR interaction (in words) |
| --- | --- |
| CC(C)[C@@H]1NC(=O)[C@H](CCCNC(=N)N)NC(=O)[C@H](Cc2ccc(O)cc2)NC(=O)[C@H](C(C)C)NC(=O)[C@H](C(C)C)NC(=O)[C@H](CCCNC(=N)N)NC(=O)[C@H](CC(=O)O)NC(=O)[C@H](CC(=O)O)NC(=O)[C@H](C)NC(=O)[C@H](Cc2ccc(O)cc2)NC(=O)[C@H](Cc2ccc(O)cc2)NC(=O)[C@H](Cc2ccccc2)NC(=O)[C@@H](Cc2ccc(O)cc2)NC(=O)CSC[C@@H](C(=O)NCC(N)=O)NC(=O)[C@H](C)NC1=O [D4A] ({CH2CO}-[dY]FYYADDRVVYRVACG-NH2; thioether N-15) | complete loss of the activity |
| CC(C)C[C@H](NC(=O)CNC(=O)[C@H](CCCNC(=N)N)NC(=O)CC(NC(=O)[C@@H]1CSCC(=O)N[C@H](Cc2ccc(O)cc2)C(=O)N[C@@H](C(C)C)C(=O)N[C@@H](Cc2ccc(O)cc2)C(=O)N1)c1ccccc1)C(=O)N[C@@H](CC(=O)O)C(=O)N1CCC[C@H]1C(=O)N[C@@H](CCCNC(=N)N)C(=O)N[C@@H](CC(C)C)C(=O)N[C@@H](CO)C(=O)N[C@@H](CCCNC(=N)N)C(=O)N[C@@H](Cc1ccccc1)C(=O)N[C@@H](CO)C(=O)NCC(N)=O (stereo partly drawn) [D2β, ^AcyVYC^βXRGLDPRLSRFSG-NH2] ({CH2CO}-[dY]VYC[ξβ3hPhg]RGLDPRLSRFSG-NH2; thioether N-4) | no inhibitory activity |
| CC(C)[C@@H]1NC(=O)[C@H](CCCNC(=N)N)NC(=O)[C@H](Cc2ccc(O)cc2)NC(=O)[C@H](C(C)C)NC(=O)[C@H](C(C)C)NC(=O)[C@H](CCCNC(=N)N)NC(=O)[C@H](CC(=O)O)NC(=O)[C@H](CC(=O)O)NC(=O)CNC(=O)[C@H](Cc2ccc(O)cc2)NC(=O)[C@H](Cc2ccc(O)cc2)NC(=O)[C@H](Cc2ccccc2)NC(=O)[C@@H](Cc2ccc(O)cc2)NC(=O)CSC[C@@H](C(=O)NCC(N)=O)NC(=O)C(c2ccccc2)NC1=O (stereo partly drawn) [D4α, ^AcyFYYGDDRVVYRVXCG-NH2] ({CH2CO}-[dY]FYYGDDRVVYRV[ξPhg]CG-NH2; thioether N-15) | complete loss of the activity |

Same assay, conditions: mutant vs parent L2β, D3β or D4β

| SMILES | fold increase of IC50 compared to the parent peptide [fold] |
| --- | --- |
| CC(C)C[C@@H]1NC(=O)CC(c2ccccc2)NC(=O)[C@H](CC(C)C)NC(=O)[C@H](Cc2ccc(O)cc2)NC(=O)CSC[C@@H](C(=O)NCC(N)=O)NC(=O)[C@H](Cc2ccc(O)cc2)NC(=O)[C@H](CC(C)C)NC(=O)[C@H](Cc2ccc(O)cc2)NC(=O)[C@H](CCCNC(=N)N)NC(=O)[C@H](CC(N)=O)NC(=O)[C@@H]2CCCN2C(=O)CC(c2ccccc2)NC(=O)[C@H](CCCNC(=N)N)NC(=O)[C@H](CCCNC(=N)N)NC(=O)CCNC(=O)[C@H](Cc2ccc(O)cc2)NC1=O (stereo partly drawn) [L2βG.2, ^AcYL^βXLY^βGRR^βXPNRYLYCG-NH2] ({CH2CO}-YL[ξβ3hPhg]LY[βAla]RR[ξβ3hPhg]PNRYLYCG-NH2; thioether N-16) | 1270 |
| CC(C)[C@@H]1NC(=O)[C@H](CCCNC(=N)N)NC(=O)[C@H](Cc2ccc(O)cc2)NC(=O)[C@H](C(C)C)NC(=O)[C@H](C(C)C)NC(=O)[C@H](CCCNC(=N)N)NC(=O)[C@H](CC(=O)O)NC(=O)[C@H](CC(=O)O)NC(=O)CCNC(=O)[C@H](Cc2ccc(O)cc2)NC(=O)[C@H](Cc2ccc(O)cc2)NC(=O)[C@H](Cc2ccccc2)NC(=O)[C@@H](Cc2ccc(O)cc2)NC(=O)CSC[C@@H](C(=O)NCC(N)=O)NC(=O)CCNC1=O [D4βG] ({CH2CO}-[dY]FYY[βAla]DDRVVYRV[βAla]CG-NH2; thioether N-15) | 2.2 |
| CC(C)C[C@@H]1NC(=O)CC(c2ccccc2)NC(=O)[C@H](CC(C)C)NC(=O)[C@H](Cc2ccc(O)cc2)NC(=O)CSC[C@@H](C(=O)NCC(N)=O)NC(=O)[C@H](Cc2ccc(O)cc2)NC(=O)[C@H](CC(C)C)NC(=O)[C@H](Cc2ccc(O)cc2)NC(=O)[C@H](CCCNC(=N)N)NC(=O)[C@H](CC(N)=O)NC(=O)[C@@H]2CCCN2C(=O)CC(c2ccccc2)NC(=O)[C@H](CCCNC(=N)N)NC(=O)[C@H](CCCNC(=N)N)NC(=O)C(c2ccccc2)NC(=O)[C@H](Cc2ccc(O)cc2)NC1=O (stereo partly drawn) [L2α.2, ^AcYL^βXLYXRR^βXPNRYLYCG-NH2] ({CH2CO}-YL[ξβ3hPhg]LY[ξPhg]RR[ξβ3hPhg]PNRYLYCG-NH2; thioether N-16) | 460 |

Test system: not listed separately
Assay: Serum stability assay
Type: in vitro ADME
Settings: human serum, 37 °C; mutant vs parent L2β or D4β
Method in brief: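 Test peptides (parents plus Ala, backbone-shortening and sidechain-deletion mutants) incubated in human serum at 37 °C for up to 72 h. Percentage of remaining peptide over time estimated by LC/MS, and half-life (t1/2) derived from the decay.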

| SMILES | fold lower t1/2 than the parent peptide |
| --- | --- |
| CC(C)[C@@H]1NC(=O)[C@H](CCCNC(=N)N)NC(=O)[C@H](Cc2ccc(O)cc2)NC(=O)[C@H](C(C)C)NC(=O)[C@H](C(C)C)NC(=O)[C@H](CCCNC(=N)N)NC(=O)[C@H](CC(=O)O)NC(=O)[C@H](CC(=O)O)NC(=O)CNC(=O)[C@H](Cc2ccc(O)cc2)NC(=O)[C@H](Cc2ccc(O)cc2)NC(=O)[C@H](Cc2ccccc2)NC(=O)[C@@H](Cc2ccc(O)cc2)NC(=O)CSC[C@@H](C(=O)NCC(N)=O)NC(=O)CC(c2ccccc2)NC1=O (stereo partly drawn) [D4α.1] ({CH2CO}-[dY]FYYGDDRVVYRV[ξβ3hPhg]CG-NH2; thioether N-15) | 2 fold |
| CC(C)C[C@@H]1NC(=O)[C@H](C)NC(=O)[C@H](CC(C)C)NC(=O)[C@H](Cc2ccc(O)cc2)NC(=O)CSC[C@@H](C(=O)NCC(N)=O)NC(=O)[C@H](Cc2ccc(O)cc2)NC(=O)[C@H](CC(C)C)NC(=O)[C@H](Cc2ccc(O)cc2)NC(=O)[C@H](CCCNC(=N)N)NC(=O)[C@H](CC(N)=O)NC(=O)[C@@H]2CCCN2C(=O)[C@H](C)NC(=O)[C@H](CCCNC(=N)N)NC(=O)[C@H](CCCNC(=N)N)NC(=O)[C@H](C)NC(=O)[C@H](Cc2ccc(O)cc2)NC1=O [L2A] ({CH2CO}-YLALYARRAPNRYLYCG-NH2; thioether N-16) | approximately 10 fold |
| CC(C)[C@@H]1NC(=O)[C@H](CCCNC(=N)N)NC(=O)[C@H](Cc2ccc(O)cc2)NC(=O)[C@H](C(C)C)NC(=O)[C@H](C(C)C)NC(=O)[C@H](CCCNC(=N)N)NC(=O)[C@H](CC(=O)O)NC(=O)[C@H](CC(=O)O)NC(=O)[C@H](C)NC(=O)[C@H](Cc2ccc(O)cc2)NC(=O)[C@H](Cc2ccc(O)cc2)NC(=O)[C@H](Cc2ccccc2)NC(=O)[C@@H](Cc2ccc(O)cc2)NC(=O)CSC[C@@H](C(=O)NCC(N)=O)NC(=O)CC(c2ccccc2)NC1=O (stereo partly drawn) [D4A.1] ({CH2CO}-[dY]FYYADDRVVYRV[ξβ3hPhg]CG-NH2; thioether N-15) | 26 fold |
| CC(C)[C@@H]1NC(=O)[C@H](CCCNC(=N)N)NC(=O)[C@H](Cc2ccc(O)cc2)NC(=O)[C@H](C(C)C)NC(=O)[C@H](C(C)C)NC(=O)[C@H](CCCNC(=N)N)NC(=O)[C@H](CC(=O)O)NC(=O)[C@H](CC(=O)O)NC(=O)CCNC(=O)[C@H](Cc2ccc(O)cc2)NC(=O)[C@H](Cc2ccc(O)cc2)NC(=O)[C@H](Cc2ccccc2)NC(=O)[C@@H](Cc2ccc(O)cc2)NC(=O)CSC[C@@H](C(=O)NCC(N)=O)NC(=O)[C@H](C)NC1=O [D4A.2] ({CH2CO}-[dY]FYY[βAla]DDRVVYRVACG-NH2; thioether N-15) | 2.6 fold |
